Test results reported in ChEMBL document CHEMBL4007402 (J Med Chem, 2017).

Experiments:
[1] = Growth inhibition of mouse BAF3 cells after 72 hrs by CellTiter-Glo or CCK-8 assay; assay type: cell-based
Procedure, shortened: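 Isogenic murine BaF3 cells transformed with TEL-fused kinases, whose proliferation depends on the fused kinase, were used. Parental BaF3 cells served as the general selectivity counter-screen. The anti-proliferative read-out was reported as GI50.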

[2] = molecular target: T1, Cytoplasmic tyrosine-protein kinase BMX (Homo sapiens) (UniProt P51813)
T1 sequence (whole entry): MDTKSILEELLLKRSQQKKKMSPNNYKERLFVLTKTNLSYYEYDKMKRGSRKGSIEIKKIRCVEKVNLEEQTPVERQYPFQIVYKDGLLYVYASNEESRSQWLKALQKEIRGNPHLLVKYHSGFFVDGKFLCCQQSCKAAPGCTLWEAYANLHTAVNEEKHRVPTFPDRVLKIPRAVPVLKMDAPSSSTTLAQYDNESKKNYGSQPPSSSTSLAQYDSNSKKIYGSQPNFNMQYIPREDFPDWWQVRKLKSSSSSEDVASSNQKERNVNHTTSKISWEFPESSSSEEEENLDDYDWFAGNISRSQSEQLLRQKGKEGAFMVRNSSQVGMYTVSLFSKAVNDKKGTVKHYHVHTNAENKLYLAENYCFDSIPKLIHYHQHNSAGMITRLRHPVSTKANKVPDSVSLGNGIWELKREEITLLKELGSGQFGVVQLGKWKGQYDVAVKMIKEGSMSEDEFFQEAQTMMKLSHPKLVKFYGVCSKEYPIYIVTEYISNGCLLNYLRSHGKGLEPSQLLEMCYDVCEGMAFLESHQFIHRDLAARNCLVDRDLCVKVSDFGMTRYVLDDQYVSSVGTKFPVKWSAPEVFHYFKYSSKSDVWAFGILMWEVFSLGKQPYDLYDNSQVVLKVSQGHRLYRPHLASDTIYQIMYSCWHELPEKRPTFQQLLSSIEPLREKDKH

SMILES	GI50 at 72 h [1] [µM]	GI50 [2] [µM]
Cc1ccc(Nc2ncc3c(n2)N(C)C(=O)N(c2cc(NC(=O)c4cccc(C(F)(F)F)c4)ccc2C)C3)cn1	0.12	
C=CC(=O)Nc1cc(Nc2ncc3c(n2)N(C)C(=O)N(c2cc(NC(=O)c4cc(C(F)(F)F)cc(C(F)(F)F)c4)ccc2C)C3)ccc1C	> 10	0.78
C=CC(=O)Nc1cc(Nc2ncc3c(n2)N(C)C(=O)N(c2cc(NC(=O)c4ccc5c(c4)OCCO5)ccc2C)C3)ccc1C	> 10	> 10
C=CC(=O)Nc1cc(Nc2ncc3c(n2)N(C)C(=O)N(c2cc(NC(=O)c4cc(OC)cc(OC)c4)ccc2C)C3)ccc1C	> 10	0.69
C=CC(=O)Nc1cc(Nc2ncc3c(n2)N(C)C(=O)N(c2cc(NC(=O)[C@H]4CC[C@H](CCCC)CC4)ccc2C)C3)ccc1C	5.08	2.49
C=CC(=O)Nc1cc(Nc2ncc3c(n2)N(C)C(=O)N(c2cc(NC(=O)c4ccc(OC)cc4OC)ccc2C)C3)ccc1C	> 10	2.74
C=CC(=O)Nc1cc(Nc2ncc3c(n2)N(C)C(=O)N(c2cc(NC(=O)[C@@H](N)CCC(=O)OC(C)(C)C)ccc2C)C3)ccc1C	> 10	8.35
C=CC(=O)Nc1cc(Nc2ncc3c(n2)N(C)C(=O)N(c2cc(NC(=O)c4ccc5c(c4)OCO5)ccc2C)C3)ccc1C	> 10	0.23
C=CC(=O)Nc1cc(Nc2ncc3c(n2)N(C)C(=O)N(c2cc(NC(=O)c4c(C)cccc4F)ccc2C)C3)ccc1C	> 10	2.78
C=CC(=O)Nc1cc(Nc2ncc3c(n2)N(C)C(=O)N(c2cc(NC(=O)c4cc(OC)ccc4OC)ccc2C)C3)ccc1C	> 10	3
C=CC(=O)Nc1cc(Nc2ncc3c(n2)N(C)C(=O)N(c2cc(NC(=O)c4ccc(OC)cc4)ccc2C)C3)ccc1C	> 10	1.07
C=CC(=O)Nc1cc(Nc2ncc3c(n2)N(C)C(=O)N(c2cc(NC(=O)[C@@H](N)CC(C)C)ccc2C)C3)ccc1C	> 10	0.13
C=CC(=O)Nc1cc(Nc2ncc3c(n2)N(C)C(=O)N(c2cc(NC(=O)c4cc(OC)c(OC)c(OC)c4)ccc2C)C3)ccc1C	> 10	5.93
C=CC(=O)Nc1cc(Nc2ncc(C(=O)Nc3cc(NC(=O)c4ccc(OC)c(OC)c4)ccc3C)c(NC)n2)ccc1C	> 10	1
C=CC(=O)Nc1cc(Nc2ncc3c(n2)N(C)C(=O)N(c2cc(NC(=O)[C@H]4CC[C@H](C)CC4)ccc2C)C3)ccc1C	8.81	2.28
C=CC(=O)Nc1cc(Nc2ncc3c(n2)N(C)C(=O)N(c2cc(NC(=O)c4ccc5c(c4)CCCC5)ccc2C)C3)ccc1C	> 10	
C=CC(=O)Nc1cc(Nc2ncc(C(=O)Nc3cc(NC(=O)c4cc(OC)cc(OC)c4)ccc3C)c(NC)n2)ccc1C	> 10	0.119
C=CC(=O)Nc1cc(Nc2ncc(C(=O)Nc3cc(NC(=O)c4ccc(OC)cc4)ccc3C)c(NC)n2)ccc1C	> 10	1.1

SMILES	GI50 at 72 h [1] [µM]	GI50 [2] [µM]
C=CC(=O)Nc1cc(Nc2ncc3c(n2)N(C)C(=O)N(c2cc(NC(=O)c4ccc(OC)c(OC)c4)ccc2C)C3)ccc1C	8.13	0.24
C=CC(=O)Nc1cc(Nc2ncc3c(n2)N(C)C(=O)N(c2cc(NC(=O)c4ccc(C)c(C(F)(F)F)c4)ccc2C)C3)ccc1C	> 10	1.24
C=CC(=O)Nc1cc(Nc2ncc(C(=O)Nc3cc(C(=O)Nc4cc(OC)c(OC)c(OC)c4)ccc3C)c(NC)n2)ccc1C	> 10	0.098
C=CC(=O)Nc1cc(Nc2ncc(C(=O)Nc3cc(NC(=O)c4ccccc4OC)ccc3C)c(NC)n2)ccc1C	> 10	0.67
C=CC(=O)Nc1cc(Nc2ncc3c(n2)N(C)C(=O)N(c2cc(NC(=O)[C@H]4CC[C@H](C(C)C)CC4)ccc2C)C3)ccc1C	> 10	5.28
C=CC(=O)Nc1cc(Nc2ncc(C(=O)Nc3cc(NC(=O)c4ccc5c(c4)OCO5)ccc3C)c(NC)n2)ccc1C	> 10	1.08
C=CC(=O)Nc1cc(Nc2ncc(C(=O)Nc3cc(C(=O)Nc4cccc(C(F)(F)F)c4)ccc3C)c(NC)n2)ccc1C	4.9	0.008
C=CC(=O)Nc1cc(Nc2ncc3c(n2)N(C)C(=O)N(c2cc(NC(=O)[C@H]4CC[C@H](C(F)(F)F)CC4)ccc2C)C3)ccc1C	> 10	5.9
C=CC(=O)Nc1cc(Nc2ncc3c(n2)N(C)C(=O)N(c2cc(NC(=O)[C@H]4CC[C@H](CCC)CC4)ccc2C)C3)ccc1C	7.4	0.64
C=CC(=O)Nc1cc(Nc2ncc(C(=O)Nc3cc(NC(=O)c4cccc(OC)c4)ccc3C)c(NC)n2)ccc1C	> 10	6
C=CC(=O)Nc1cc(Nc2ncc3c(n2)N(C)C(=O)N(c2cc(NC(=O)[C@@H](N)Cc4ccccc4)ccc2C)C3)ccc1C	> 10	
C=CC(=O)Nc1cc(Nc2ncc3c(n2)N(C)C(=O)N(c2cc(NC(=O)[C@@H](N)Cc4cc5ccccc5[nH]4)ccc2C)C3)ccc1C	> 10	> 10
C=CC(=O)Nc1cc(Nc2ncc3c(n2)N(C)C(=O)N(c2cc(NC(=O)c4cc(C)ccc4F)ccc2C)C3)ccc1C	> 10	0.031
C=CC(=O)Nc1cc(Nc2ncc(C(=O)Nc3cc(NC(=O)c4ccc5c(c4)OCCO5)ccc3C)c(NC)n2)ccc1C	> 10	0.155
C=CC(=O)Nc1cc(Nc2ncc3c(n2)N(C)C(=O)N(c2cc(NC(=O)c4ccccc4OC)ccc2C)C3)ccc1C	> 10	3.01
C=CC(=O)Nc1cc(Nc2ncc(C(=O)Nc3cc(NC(=O)c4cc(C)ccc4F)ccc3C)c(NC)n2)ccc1C	> 10	0.044
C=CC(=O)Nc1cc(Nc2ncc3c(n2)N(C)C(=O)N(c2cc(NC(=O)c4cccc(C(F)(F)F)c4)ccc2C)C3)ccc1C	0.74	
C=CC(=O)Nc1cc(Nc2ncc3c(n2)N(C)C(=O)N(c2cc(NC(=O)c4ccc(N(C)C)cc4)ccc2C)C3)ccc1C	> 10	1.03
